Assay results: ChEMBL document CHEMBL1817564, “Recognition of HIV TAR RNA by triazole linked neomycin dimers” (Bioorg Med Chem Lett, 2011)
pIC50, pKd: −log10 of the molar value. Active and inactive are the calls of the source. The rule behind the calls is not given here.

Legend:
[1] = system: Nucleic Acid; test: Binding affinity to HIV1 TAR RNA assessed as change in melting temperature at HIV1 TAR RNA to compound ratio of 1 at pH 6.8 by UV thermal denaturation assay; type: nucleic-acid assay; conditions: Human immunodeficiency virus 1
Summary of the method: (§1)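 UV melting of HIV-1 TAR RNA (1 µM/strand) with ligand at 1 µM (ratio 1) in 100 mM KCl, 10 mM SC, 0.5 mM EDTA, pH 6.8. Tm taken from first-derivative plots of absorbance versus temperature; ΔTm is relative to RNA alone.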

[2] = system: Nucleic Acid; test: Binding affinity to HIV1 TAR RNA assessed as melting temperature at HIV1 TAR RNA to compound ratio of 1 at pH 6.8 by UV thermal denaturation assay; type: nucleic-acid assay; conditions: Human immunodeficiency virus 1; summary of the method: as §1
[3] = system: Nucleic Acid; test: Binding affinity to HIV1 TAR RNA at […] up to 3 by CD Spectroscopy; type: nucleic-acid assay; conditions: Human immunodeficiency virus 1
Summary of the method: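 CD titration of HIV TAR RNA with incremental additions of neomycin dimer, covering drug/duplex ratio (rdd) 0 to 3. Read-out is molar ellipticity.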

[4] = system: Nucleic Acid; test: Binding affinity to HIV1 TAR RNA assessed as melting temperature at compound to TAR RNA ratio of 4 at pH 6.8 by UV thermal denaturation assay; type: nucleic-acid assay; conditions: Human immunodeficiency virus 1
[5] = system: Nucleic Acid; test: Binding affinity to HIV1 TAR RNA assessed as melting temperature at compound to TAR RNA ratio of 2 at pH 6.8 by UV thermal denaturation assay; type: nucleic-acid assay; conditions: Human immunodeficiency virus 1
Summary of the method: (§2)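 TAR RNA UV thermal denaturation in 100 mM KCl, 10 mM SC, 0.5 mM EDTA, pH 6.8, with dimer:RNA at 2:1. Tm taken from first-derivative plots.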

[6] = system: Nucleic Acid; test: Binding affinity to HIV1 TAR RNA assessed as change in melting temperature at compound to TAR RNA ratio of 4 at pH 6.8 by UV thermal denaturation assay; type: nucleic-acid assay; conditions: Human immunodeficiency virus 1
[7] = system: Nucleic Acid; test: Binding affinity to HIV1 TAR RNA assessed as change in melting temperature at compound to TAR RNA ratio of 2 at pH 6.8 by UV thermal denaturation assay; type: nucleic-acid assay; conditions: Human immunodeficiency virus 1; summary of the method: as §2
[8] = system: Nucleic Acid; test: Inhibition of HIV1 TAR RNA; type: nucleic-acid assay, Human immunodeficiency virus 1

SMILES | ΔTm [1] [°C] | Tm [2] [°C] | further results
NC[C@@H]1O[C@H](O[C@H]2[C@@H](O)[C@H](O[C@@H]3[C@@H](O)[C@H](N)C[C@H](N)[C@H]3O[C@H]3O[C@H](CN)[C@@H](O)[C@H](O)[C@H]3N)O[C@@H]2Cn2cc(COCCCCCCCCOCc3cn(C[C@H]4O[C@@H](O[C@@H]5[C@@H](O)[C@H](N)C[C@H](N)[C@H]5O[C@H]5O[C@H](CN)[C@@H](O)[C@H](O)[C@H]5N)[C@H](O)[C@@H]4O[C@H]4O[C@@H](CN)[C@@H](O)[C@H](O)[C@H]4N)nn3)nn2)[C@H](N)[C@@H](O)[C@@H]1O | 5.4 | 74.3 | 
NC[C@@H]1O[C@H](O[C@H]2[C@@H](O)[C@H](O[C@@H]3[C@@H](O)[C@H](N)C[C@H](N)[C@H]3O[C@H]3O[C@H](CN)[C@@H](O)[C@H](O)[C@H]3N)O[C@@H]2Cn2cc(COCCCCCCCCCCCCOCc3cn(C[C@H]4O[C@@H](O[C@@H]5[C@@H](O)[C@H](N)C[C@H](N)[C@H]5O[C@H]5O[C@H](CN)[C@@H](O)[C@H](O)[C@H]5N)[C@H](O)[C@@H]4O[C@H]4O[C@@H](CN)[C@@H](O)[C@H](O)[C@H]4N)nn3)nn2)[C@H](N)[C@@H](O)[C@@H]1O | 3.3 | 72.1 | 
NC[C@@H]1O[C@H](O[C@H]2[C@@H](O)[C@H](O[C@@H]3[C@@H](O)[C@H](N)C[C@H](N)[C@H]3O[C@H]3O[C@H](CN)[C@@H](O)[C@H](O)[C@H]3N)O[C@@H]2Cn2cc(COCc3cn(C[C@H]4O[C@@H](O[C@@H]5[C@@H](O)[C@H](N)C[C@H](N)[C@H]5O[C@H]5O[C@H](CN)[C@@H](O)[C@H](O)[C@H]5N)[C@H](O)[C@@H]4O[C@H]4O[C@@H](CN)[C@@H](O)[C@H](O)[C@H]4N)nn3)nn2)[C@H](N)[C@@H](O)[C@@H]1O | 10.2 | 79.1 | Activity [3]: Active
NC[C@@H]1O[C@H](O[C@H]2[C@@H](O)[C@H](O[C@@H]3[C@@H](O)[C@H](N)C[C@H](N)[C@H]3O[C@H]3O[C@H](CN)[C@@H](O)[C@H](O)[C@H]3N)O[C@@H]2Cn2cc(CCCc3cn(C[C@H]4O[C@@H](O[C@@H]5[C@@H](O)[C@H](N)C[C@H](N)[C@H]5O[C@H]5O[C@H](CN)[C@@H](O)[C@H](O)[C@H]5N)[C@H](O)[C@@H]4O[C@H]4O[C@@H](CN)[C@@H](O)[C@H](O)[C@H]4N)nn3)nn2)[C@H](N)[C@@H](O)[C@@H]1O | 9.3 | 78.2 | Tm [4]: 81.3 °C; Tm [5]: 80.4 °C; ΔTm [6]: 12.4 °C; ΔTm [7]: 11.5 °C
NC[C@@H]1O[C@H](O[C@H]2[C@@H](O)[C@H](O[C@@H]3[C@@H](O)[C@H](N)C[C@H](N)[C@H]3O[C@H]3O[C@H](CN)[C@@H](O)[C@H](O)[C@H]3N)O[C@@H]2Cn2cc(Cc3cccc(Cc4cn(C[C@H]5O[C@@H](O[C@@H]6[C@@H](O)[C@H](N)C[C@H](N)[C@H]6O[C@H]6O[C@H](CN)[C@@H](O)[C@H](O)[C@H]6N)[C@H](O)[C@@H]5O[C@H]5O[C@@H](CN)[C@@H](O)[C@H](O)[C@H]5N)nn4)c3)nn2)[C@H](N)[C@@H](O)[C@@H]1O | 9.3 | 78.2 | 
NC[C@@H]1O[C@H](O[C@H]2[C@@H](O)[C@H](O[C@@H]3[C@@H](O)[C@H](N)C[C@H](N)[C@H]3O[C@H]3O[C@H](CN)[C@@H](O)[C@H](O)[C@H]3N)O[C@@H]2CO)[C@H](N)[C@@H](O)[C@@H]1O [FRAMYCETIN] | 0.2 | 69.1 | pIC50 [8]: 6.38; pKd [8]: > 6.00
NC[C@@H]1O[C@H](O[C@H]2[C@@H](O)[C@H](O[C@@H]3[C@@H](O)[C@H](N)C[C@H](N)[C@H]3O[C@H]3O[C@H](CN)[C@@H](O)[C@H](O)[C@H]3N)O[C@@H]2Cn2cc(CCCCc3cn(C[C@H]4O[C@@H](O[C@@H]5[C@@H](O)[C@H](N)C[C@H](N)[C@H]5O[C@H]5O[C@H](CN)[C@@H](O)[C@H](O)[C@H]5N)[C@H](O)[C@@H]4O[C@H]4O[C@@H](CN)[C@@H](O)[C@H](O)[C@H]4N)nn3)nn2)[C@H](N)[C@@H](O)[C@@H]1O | 8.2 | 77.1 | 
NC[C@@H]1O[C@H](O[C@H]2[C@@H](O)[C@H](O[C@@H]3[C@@H](O)[C@H](N)C[C@H](N)[C@H]3O[C@H]3O[C@H](CN)[C@@H](O)[C@H](O)[C@H]3N)O[C@@H]2Cn2cc(CCCCCCc3cn(C[C@H]4O[C@@H](O[C@@H]5[C@@H](O)[C@H](N)C[C@H](N)[C@H]5O[C@H]5O[C@H](CN)[C@@H](O)[C@H](O)[C@H]5N)[C@H](O)[C@@H]4O[C@H]4O[C@@H](CN)[C@@H](O)[C@H](O)[C@H]4N)nn3)nn2)[C@H](N)[C@@H](O)[C@@H]1O | 6.1 | 74.9 | 
NC[C@@H]1O[C@H](O[C@H]2[C@@H](O)[C@H](O[C@@H]3[C@@H](O)[C@H](N)C[C@H](N)[C@H]3O[C@H]3O[C@H](CN)[C@@H](O)[C@H](O)[C@H]3N)O[C@@H]2Cn2cc(Cc3ccc(Cc4cn(C[C@H]5O[C@@H](O[C@@H]6[C@@H](O)[C@H](N)C[C@H](N)[C@H]6O[C@H]6O[C@H](CN)[C@@H](O)[C@H](O)[C@H]6N)[C@H](O)[C@@H]5O[C@H]5O[C@@H](CN)[C@@H](O)[C@H](O)[C@H]5N)nn4)cc3)nn2)[C@H](N)[C@@H](O)[C@@H]1O | 9.6 | 78.5 | 
C/C(CCc1cn(C[C@H]2O[C@@H](O[C@@H]3[C@@H](O)[C@H](N)C[C@H](N)[C@H]3O[C@H]3O[C@H](CN)[C@@H](O)[C@H](O)[C@H]3N)[C@H](O)[C@@H]2O[C@H]2O[C@@H](CN)[C@@H](O)[C@H](O)[C@H]2N)nn1)=C(/C)CCc1cn(C[C@H]2O[C@@H](O[C@@H]3[C@@H](O)[C@H](N)C[C@H](N)[C@H]3O[C@H]3O[C@H](CN)[C@@H](O)[C@H](O)[C@H]3N)[C@H](O)[C@@H]2O[C@H]2O[C@@H](CN)[C@@H](O)[C@H](O)[C@H]2N)nn1 | 7.6 | 76.4 | 
